Assay results taken from ChEMBL document CHEMBL2380219, “Physalin A induces apoptotic cell death and protective autophagy in HT1080 human fibrosarcoma cells” (J Nat Prod, 2013).
Active and inactive are the calls of the source. The calls are words filed in the database; no cut-off is given here.

Key:
Assay type in all cases: functional, cell-based
HT-1080 [1] = assay: Induction of autophagy in human HT1080 cells assessed as conversion from LC31to LC32 at 10 uM pretreated with rapamycin for 1 hr prior to compound addition measured after 24 hrs by Western blotting analysis
Procedure, shortened: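 HT1080 cells pretreated 1 h with 1 mM 3MA or 1 nM rapamycin, then 10 μM added for 24 h. Adherent and floating cells lysed in Hepes pH 7.4/Triton buffer. Equal protein on 12% SDS-PAGE and nitrocellulose, probed for beclin 1 and LC3, ECL detection. Normalized to β-actin, n = 3.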

A375-S2 = assay: Cytotoxicity against human A375-S2 cells assessed as growth inhibition after 24 hrs by MTT assay
Procedure, shortened: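 Seeded 0.8 × 10^4 cells/well, cultured 24 h, then exposed to 0, 10, 20, 40 or 80 μM for 24 h (DMSO <0.05%) in RPMI 1640 or MEM with 10% FBS. Adherent lines rinsed with PBS, given MTT 2 h at 37 °C. Suspension lines (U937, HL60) given MTT 2 h, then centrifuged. Formazan dissolved in DMSO, A492 read. Inhibition % = (control − sample)/(control − blank) × 100.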

HT-1080 [2] = assay: Induction of apoptosis in human HT1080 cells expressing beclin 1 siRNA assessed as increase in procaspase-3 cleavage at 10 uM after 24 hrs by Western blotting analysis relative to control
Procedure, shortened: (§1)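 Beclin 1 or nonspecific siRNA transfected into HT1080 cells (5 × 10^5 seeded a day earlier; transfection mixture for 7 h at 37 °C, then normal medium, 24 h before harvest). Cells then got 10 μM for 24 h. Adherent plus floating cells lysed in Hepes pH 7.4/Triton buffer at 4 °C for 60 min. Equal protein on 12% SDS-PAGE, nitrocellulose, ECL. Bands normalized to β-actin, n = 3.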

HT-1080 [3] = assay: Induction of apoptosis in human HT1080 cells assessed as upregulation of FADD protein expression at 10 uM pretreated with rapamycin for 1 hr prior to compound addition measured after 24 hrs by Western blotting analysis
Procedure, shortened: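 HT1080 cells pretreated 1 h with 1 mM 3MA or 1 nM rapamycin, then co-incubated with 10 μM for 24 h. Adherent and floating cells lysed in Hepes pH 7.4/Triton buffer. 12% SDS-PAGE, nitrocellulose, antibodies against Fas, FADD, caspase-8, caspase-3, PARP and ICAD, ECL detection. Densities normalized to β-actin; n = 3.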

HT-1080 [4] = assay: Induction of apoptosis in human HT1080 cells expressing beclin 1 siRNA assessed as suppression of LC31to LC32 conversion at 10 uM after 24 hrs by Western blotting analysis relative to control; procedure, shortened: as §1

Compound: C=C1C(=O)O[C@@H]2C[C@@]1(C)[C@@H]1C(=O)[C@]3(O)O[C@]14[C@@]2(C)OC(=O)[C@@]4(O)CC[C@H]1[C@H]3[C@H](O)C=C2CC=CC(=O)[C@@]21C [PHYSALIN A]
- Activity (HT-1080 [1]): Active
- growth inhibition (GI) (A375-S2): Dose-dependent effect
- Activity (HT-1080 [2]): Active
- Activity (HT-1080 [3]): inactive
- Activity (HT-1080 [4]): Active
